Laboratory results from ChEMBL document CHEMBL1133509, “Synthetic oleanane and ursane triterpenoids with modified rings A and C: a series of highly active inhibitors of nitric oxide production in mouse macrophages” (J Med Chem, 2000).
pIC50: −log10 of the molar value.

Organism: Mus musculus
Experiment: Evaluated for the inhibitory activity of (Nitric Oxide)NO production induced by interferon-gamma (IFN-gamma) in mouse macrophages( toxic to cells above 1 uM and is not active below 1 uM); Toxic; call rule not given here
Type: functional, cell-based
With `C[C@@H]1CC[C@]2(C(=O)O)CC[C@]3(C)C(=CC[C@@H]4[C@@]5(C)CC[C@H](O)C(C)(C)[C@@H]5CC[C@]43C)C2[C@H]1C` (stereo partly specified) the IC50 was “Toxic”.
`COC(=O)C1=C[C@]2(C)C3=CC(=O)C4C5CC(C)(C)CC[C@]5(C(=O)OC)CC[C@@]4(C)[C@]3(C)CC[C@H]2C(C)(C)C1=O` (stereo partly specified) was tested, and the IC50 was “Toxic”.

Organism: Mus musculus
Experiment: Inhibition of nitric oxide (NO) production induced by interferon-gamma (IFN-gamma) in mouse macrophages
Type: functional
Outline: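 Primary peritoneal macrophages from female CD-1 mice (5–10 weeks), harvested four days after i.p. injection of 4% thioglycollate broth. Seeded at 2 × 10^5 cells/well and incubated 48 h with 20 ng/mL recombinant mouse IFN-γ plus compound in DMSO (final ≤0.1%), with DMSO controls. Nitrite in supernatant measured by Griess reaction at 550 nm in triplicate against sodium nitrite standard curve. IC50 is the average of two experiments.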
With `COC(=O)[C@]12CC[C@@H](C)[C@H](C)C1C1=CC(=O)[C@@H]3[C@@]4(C)C=CC(=O)C(C)(C)[C@@H]4CC[C@@]3(C)[C@]1(C)CC2` (stereo partly specified) the pIC50 was 5.05.
`COC(=O)[C@]12CCC(C)(C)CC1C1C(=O)C=C3[C@@]4(C)C=CC(=O)C(C)(C)[C@@H]4CC[C@@]3(C)[C@]1(C)CC2` (stereo partly specified) was tested, and the pIC50 was 6.15.
`C[C@@H]1CC[C@]2(C(=O)O)CC[C@]3(C)C(=CC(=O)[C@@H]4[C@@]5(C)C=C(C#N)C(=O)C(C)(C)[C@@H]5CC[C@]43C)C2[C@H]1C` (stereo partly specified) was tested, and the pIC50 was 6.10.
In the case of `COC(=O)[C@]12CC[C@@H](C)[C@H](C)C1C1=CC(=O)[C@@H]3[C@@]4(C)C=C(C#N)C(=O)C(C)(C)[C@@H]4CC[C@@]3(C)[C@]1(C)CC2` (stereo partly specified), the pIC50 was 7.00.
`CC1(C)CC[C@]2(C=O)CC[C@]3(C)C(=CC(=O)[C@@H]4[C@@]5(C)C=CC(=O)C(C)(C)[C@@H]5CC[C@]43C)C2C1` (stereo partly specified) showed a pIC50 of 5.42.
Compound `COC(=O)[C@]12CCC(C)(C)CC1C1C(=O)C=C3[C@@]4(C)C=C(C(N)=O)C(=O)C(C)(C)[C@@H]4CC[C@@]3(C)[C@]1(C)CC2` (stereo partly specified) has a pIC50 of 7.00.
With `CC(=O)OC[C@]12CCC(C)(C)CC1C1=CC(=O)[C@@H]3[C@@]4(C)C=CC(=O)C(C)(C)[C@@H]4CC[C@@]3(C)[C@]1(C)CC2` (stereo partly specified) the pIC50 was < 4.40.
Compound `COC(=O)[C@]12CCC(C)(C)CC1C1=CC(=O)[C@@H]3[C@@]4(C)C=CC(=O)C(C)(C)[C@@H]4CC[C@@]3(C)[C@]1(C)CC2` (stereo partly specified) has a pIC50 of 5.55.
`COC(=O)[C@]12CCC(C)(C)CC1C1C(=O)C=C3[C@@]4(C)C=C(C=O)C(=O)C(C)(C)[C@@H]4CC[C@@]3(C)[C@]1(C)CC2` (stereo partly specified) was tested, and the pIC50 was 7.00.
In the case of `COC(=O)[C@]12CCC(C)(C)CC1C1C(=O)C[C@@H]3[C@@]4(C)C=CC(=O)C(C)(C)[C@@H]4CC[C@@]3(C)[C@]1(C)CC2` (stereo partly specified), the pIC50 was 4.85.
For `CC1(C)CC[C@]2(CO)CC[C@]3(C)C(=CC(=O)[C@@H]4[C@@]5(C)C=CC(=O)C(C)(C)[C@@H]5CC[C@]43C)C2C1` (stereo partly specified), the pIC50 was 5.52.
Compound `CC1(C)CC[C@]2(C(=O)O)CC[C@]3(C)C(=CC(=O)[C@@H]4[C@@]5(C)C=CC(=O)C(C)(C)[C@@H]5CC[C@]43C)C2C1` (stereo partly specified) has a pIC50 of 5.96.
With `COC(=O)[C@]12CCC(C)(C)CC1C1=CC[C@@H]3[C@@]4(C)C=CC(=O)C(C)(C)[C@@H]4CC[C@@]3(C)[C@]1(C)CC2` (stereo partly specified) the pIC50 was 4.51.

Organism: Mus musculus
Experiment: Evaluated for the inhibitory activity of (Nitric Oxide)NO production induced by interferon-gamma (IFN-gamma) in mouse macrophages(toxic to cells above 1 uM and is not active below 1 uM); Toxic
Type: functional, cell-based
For `COC(=O)[C@]12CCC(C)(C)CC1C1=CC[C@@H]3[C@@]4(C)C=C(C=O)C(=O)C(C)(C)[C@@H]4CC[C@@]3(C)[C@]1(C)CC2` (stereo partly specified), the IC50 was “Toxic”.
